Assay results taken from article PMC4780725 (Drug Design, Development and Therapy, 2016).

Legend:
SGC-7901 cells = test: MTT cell viability assay, SGC-7901; assay type: cell-based, human; settings: read-out: IC50 values of compounds on cells, SGC-7901, 72 hours, SGC-7901 gastric cancer cells
Method in brief: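 SGC-7901 cells were seeded at ~5,000/well and exposed 72 h to test compound at 0.096, 0.48, 2.4, 12 and 60 µM. MTT was added for 4 h, formazan dissolved in DMSO and absorbance read at 490 nm. Inhibition ratio = (1 − A treated/A DMSO control) × 100%. IC50, the concentration giving 50% inhibition of proliferation, was calculated by curve fitting.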

[1] = system: p65 nuclear translocation in SGC-7901 cells; test: p65 nuclear translocation, Western blot of nuclear extracts, SGC-7901; assay type: cell-based, human; settings: SGC-7901, pretreatment 60 minutes, TNF-α 1 ng/mL 60 minutes
Method in brief: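 SGC-7901 cells were pretreated for 60 min with test compound (10 or 20 µM), a reference NF-κB inhibitor or DMSO, then stimulated with TNF-α at 1 ng/mL for 60 min. Cells were trypsinized and washed thrice in ice-cold PBS. Cytoplasmic extract came from Buffer A (10 min on ice) plus Buffer B (1 min) and a 16,000× g spin for 5 min; nuclear extract from the pellet in Buffer C for 40 min on ice. Nuclear p65 was normalized to Lamin B and cytoplasmic p65 to GAPDH.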

GES-1 cells = test: MTT cell viability assay, GES-1 normal gastric mucosa epithelial cells; assay type: cell-based; settings: Homo sapiens, GES1, 72 h, read-out: IC50 values of compounds on cells, GES-1
Method in brief: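 GES-1 cells were grown in RPMI-1640 with 10% FBS at 37°C and 5% CO2, seeded at ~5,000 cells/well, then exposed for 72 h to 0.096, 0.48, 2.4, 12 and 60 µM compound. MTT was added for 4 h, formazan dissolved in DMSO, and absorbance read at 490 nm. Inhibition was calculated against the DMSO control, and IC50 is the concentration giving 50% inhibition. At least three independent experiments were run.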

[2] = system: p65 nuclear translocation in BGC-823 cells; test: p65 nuclear translocation, immunofluorescence, BGC-823; assay type: cell-based, human; settings: BGC-823, 20 µM, 60 minutes before TNF-α
Method in brief: (§1)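 Cells were pretreated 60 min with DMSO, test compound (20 µM) or a reference NF-κB inhibitor (20 µM), then stimulated with TNF-α 1 ng/mL for 60 min. After an ice-cold PBS wash, cells were fixed 10 min at room temperature and blocked 1 h. They were incubated overnight at 4°C with rabbit anti-p65, then anti-rabbit Cy3 for 1 h in the dark, and DAPI for 5 min. Fluorescence microscopy at 20×10; p65 red and nuclei blue in merged images.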

[3] = system: SGC-7901 and BGC-823 cells; test: Matrigel invasion assay; assay type: cell-based, human; settings: 24 hours; Da0324 5 or 10 µM, curcumin 10 µM
Method in brief: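 Transwell inserts were coated with Matrigel and air-dried for 2 h at room temperature. Cells at 1×10^6 cells/mL in serum-free RPMI-1640 with compound or DMSO were placed in the upper chamber, with RPMI-1640 plus 10% FBS below, for 24 h at 37°C. Cells on the lower surface were fixed, crystal violet-stained and counted by light microscopy as the mean of three fields, from three separate treatments.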

[4] = Stability in phosphate buffer by UV-visible absorption spectra; assay type: physicochemical; settings: phosphate buffer pH 7.4, 250 to 600 nm, every 5 minutes for more than 25 minutes
Method in brief: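 Test compound was dissolved and diluted in DMSO, then mixed into phosphate buffer at pH 7.4. Optical density from 250 to 600 nm was recorded every 5 min for more than 25 min.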

[5] = system: SGC-7901 or BGC-823 cells; test: Cell cycle analysis by flow cytometry; assay type: cell-based, human; settings: 24 hours
Method in brief: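 Cells in RPMI-1640 with 10% FBS were exposed for 24 h to test compound (5 or 10 µM, or 20 µM for the reference) or DMSO. All cells were collected by trypsinization, PBS-washed, fixed in 75% ethanol for 1 h at −20°C, washed, and stained with PI for 15 min at 4°C in the dark. G0/G1, S and G2/M fractions were measured by FACS, from three separate treatments.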

[6] = system: SGC-7901 or BGC-823 cells; test: Clonogenic assay; assay type: cell-based, human; settings: 5 µM, 24 hours treatment, then 7 days in fresh medium
Method in brief: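 SGC-7901 or BGC-823 cells were exposed to test compound (2.5 or 5 µM) or DMSO for 24 h. The medium was then replaced with fresh medium and colonies grew for 7 days before crystal violet staining and photography.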

[7] = system: NF-κB activation induced by TNF-α in BGC-823 cells; test: Western blot of TNF-α-induced NF-κB activation; assay type: cell-based, human; settings: BGC-823, 10 µM, 60 minutes pretreatment, TNF-α 1 ng/mL 15 minutes
Method in brief: (§2)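 SGC-7901 or BGC-823 cells were pretreated 60 min with DMSO, test compound (5, 10 or 20 µM) or a reference NF-κB inhibitor (20 µM), then stimulated with TNF-α 1 ng/mL for 15 min. Whole-cell lysates were cleared at 12,000× g, 4°C, 10 min, and equal protein run on SDS-PAGE. Blots were probed overnight for p-IKK, IκB-α and p-IκB-α, then with HRP secondaries 1 h at 37°C. Densitometry normalised to IKK and GAPDH, respectively.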

[8] = system: p65 nuclear translocation in SGC-7901 cells; test: p65 nuclear translocation, immunofluorescence, SGC-7901; assay type: cell-based, human; settings: SGC-7901, 20 µM, 1 hour before TNF-α
Method in brief: as §1

[9] = system: NF-κB activation induced by TNF-α in SGC-7901 cells; test: Western blot of TNF-α-induced NF-κB activation; assay type: cell-based, human; settings: SGC-7901, 10 µM, 60 minutes pretreatment, TNF-α 1 ng/mL 15 minutes
Method in brief: as §2

[10] = system: caspase 3, bcl-2, bax in SGC-7901 cells; test: Western blot of apoptosis-related proteins, SGC-7901; assay type: cell-based, human; settings: SGC-7901, 10 µM, 24 hours
Method in brief: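 SGC-7901 cells were exposed 24 h to DMSO, test compound (5, 10 or 20 µM) or a reference compound (20 µM). Lysates were cleared at 12,000× g, 4°C, and equal protein separated by SDS-PAGE. Blots were probed overnight for caspase 3, cleaved caspase 3, bax and bcl-2, with GAPDH as loading control. Bands were quantified by densitometry.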

[11] = system: SGC-7901 or BGC-823 cells; test: Apoptosis by Annexin-V/PI flow cytometry; assay type: cell-based, human; settings: 10 or 20 µM, 24 hours
Method in brief: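 SGC-7901 or BGC-823 cells in RPMI-1640 with 10% FBS at 37°C, 5% CO2, were treated 24 h with test compound (10 or 20 µM), a reference compound (20 µM) or DMSO. Cells were collected, washed twice in PBS, then stained with Annexin-V for 10 min in the dark and with PI for 5 min, and analysed by FACS. Annexin+/PI− cells were scored early apoptotic and Annexin+/PI+ late apoptotic/dead; three separate treatments.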

Row | IC50 (SGC-7901 cells) [µM] | Absorption intensity of the spectrum in phosphate buffer (degradation) [4] | SMILES | Nuclear p65 after TNF-α stimulation [1] | IC50 (GES-1 cells) [µM] | p65 nuclear translocation induced by TNF-α [2] | Invasion through Matrigel [3] | Cells arrested in the G2/M phase ([5]; 20 µM) | Colony formation [6] | Expression of p-IKK and p-IκB-α stimulated by TNF-α [7] | p65 red fluorescence in cell nuclei after TNF-α [8] | Cells arrested in the G2/M phase ([5]; 10 µM) [%] | Phosphorylation of IKK and IκB-α stimulated by TNF-α [9] | Caspase 3 level and cleavage [10] | Number of early- and late-period apoptotic cells [11]
1 | 7.8 ± 1.8 |  | Cc1ccc2nc(NCCN)c3ncc(C)n3c2c1 [BMS345541, reference compound] | did not significantly increase | 9.8 ± 2.5 | could inhibit the p65 nuclear translocation |  |  |  |  |  |  |  |  | 
2 |  | significantly decreased | COc1cc(/C=C/C(=O)CC(=O)/C=C/c2ccc(O)c(OC)c2)ccc1O [CUR, curcumin, reference compound] |  | 29.1 ± 3.8 |  | could similarly inhibit cell invasion | ~ 10% | no significant effects |  |  |  |  |  | 
3 |  |  | COc1cccc(/C=C/C(=O)/C=C/c2cccc(OC)c2OC)c1OC [Compound B19, (1E,4E)-1,5-bis(2,3-dimethoxyphenyl)penta-1,4-dien-3-one] |  | 3.7 ± 1.9 |  |  |  |  |  |  |  |  |  | 
4 |  | less degraded than curcumin | COc1ccc(OC)c(/C=C2\CC/C(=C\c3ccc(O)c(OC)c3)C2=O)c1 [Da0324, (2E,5E)-2-(2,5-dimethoxybenzylidene)-5-(4-hydroxy-3-methoxybenzylidene)cyclopentanone] | did not significantly increase | 27.3 ± 8.2 | could inhibit the p65 nuclear translocation | obviously inhibited the invasion |  | No colonies were visible | similarly inhibit the expression of p-IKK and p-IκB-α | the red fluorescence did not increase in the cell nuclei | ~30 | significantly inhibit the phosphorylation of IKK and IκB-α | significantly reduced caspase 3 and induced its cleavage | significantly higher than those of the curcumin-treated cells
